Test [1] relates to Mus musculus. The test is described as follows: Antihyperglycemic activity in alloxan-induced diabetic BALB/c mouse model assessed as blood glucose level at 10 mg/kg measured after 8 hrs by glucometry analysis. The format is functional. Summed up: (§1)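 Diabetic BALB/c mice; blood sampled before dosing (0 h) and again at 2, 4, 6 and 8 h to measure blood glucose (mg/dl). Values are means ± SEM from three trials.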

Test [2] has as its target T1, Aldo-keto reductase family 1 member B1 (Homo sapiens, UniProt P15121). The test is described as follows: Inhibition of ALR2 (unknown origin) using sodium dl-glyceraldehyde as substrate preincubated for 10 mins followed by substrate addition by UV-spectrophotometry analysis. Summed up: (§2)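 Enzyme activity followed by UV spectrophotometry as the decrease in NADPH absorbance at 340 nm. Valproic acid served as positive control for ALR1, sorbinil for ALR2.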

In test [3] the test system is Mus musculus. Description: Antihyperglycemic activity in alloxan-induced diabetic BALB/c mouse model assessed as blood glucose level at 10 mg/kg measured after 2 hrs by glucometry analysis. The format is functional. Summed up:
as §1

Test [4] deals with Mus musculus. The test is described as follows: Antihyperglycemic activity in alloxan-induced diabetic BALB/c mouse model assessed as blood glucose level at 10 mg/kg measured after 4 hrs by glucometry analysis. The class given is functional. Put shortly: as §1
Test [5] deals with Mus musculus. The test is described as follows: Antihyperglycemic activity in alloxan-induced diabetic BALB/c mouse model assessed as blood glucose level at 10 mg/kg measured after 6 hrs by glucometry analysis. The class given is functional. Summed up: as §1
Test [6] deals with Aldo-keto reductase family 1 member A1 (Homo sapiens, UniProt P14550). Description: Inhibition of ALR1 (unknown origin) using sodium d-glucoronate as substrate preincubated for 10 mins followed by substrate addition by UV-spectrophotometry analysis. Put shortly: as §2
Chain of Aldo-keto reductase family 1 member A1 (P14550 2-325 limits assumed): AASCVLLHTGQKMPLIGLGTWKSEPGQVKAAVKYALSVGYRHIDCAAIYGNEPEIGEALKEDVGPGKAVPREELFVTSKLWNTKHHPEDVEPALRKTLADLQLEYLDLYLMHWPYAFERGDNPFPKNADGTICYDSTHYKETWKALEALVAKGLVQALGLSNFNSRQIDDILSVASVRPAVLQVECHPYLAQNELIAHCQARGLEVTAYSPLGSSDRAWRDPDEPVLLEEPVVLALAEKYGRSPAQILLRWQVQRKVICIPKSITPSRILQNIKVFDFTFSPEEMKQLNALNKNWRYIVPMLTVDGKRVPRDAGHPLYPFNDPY
The test system of test [7] is Mus musculus. Description: Antihyperglycemic activity in alloxan-induced diabetic BALB/c mouse model assessed as blood glucose level at 10 mg/kg measured immediately by glucometry analysis. The class given is functional. Summed up:
as §1

The target in test [8] is T1, Aldo-keto reductase family 1 member B1. Description: Selectivity index, ratio of IC50 for ALR1 (unknown origin) to IC50 for ALR2 (unknown origin).
Test [9] deals with Mus musculus. Description: Antihyperglycemic activity in alloxan-induced diabetic BALB/c mouse model assessed as reduction in blood glucose level at 10 mg/kg measured after 8 hrs by glucometry analysis relative to control. The class given is functional. Put shortly:
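Diabetic BALB/c mice; blood glucose measured at 0 h and at 2, 4, 6 and 8 h. Percent inhibition of blood glucose was calculated at 8 h. Three trials.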

From ChEMBL document CHEMBL4387757, “Synthesis and molecular modeling of novel non-sulfonylureas as hypoglycemic agents and selective ALR2 inhibitors” (Bioorg Med Chem, 2019) come the findings set out here.

In the case of `COc1ccc(NC(=O)CN2C(=O)NC3(C2=O)c2ccccc2-c2ccccc23)cc1`, the Activity in the test with Mus musculus [1] came to 370 mg/dL; in the test on Mus musculus [3], 258 mg/dL; with Mus musculus [4] it was 237 mg/dL; in the test on Mus musculus [5], 279 mg/dL; in the test with Mus musculus [7], 320 mg/dL. For the same molecule, the IC50 in test [2] was determined as 2.87 µM; in [6], 24.3 µM. Also, in test [8], the Ratio IC50 stood at 8.45.
Take `O=C(CN1C(=O)NC2(C1=O)c1ccccc1-c1ccccc12)Nc1ccc(Cl)cc1Cl`: in the test on Mus musculus [9], the inhibition in vivo at 10 mg/kg worked out at 84.3%. Further, the Activity was determined as 63 mg/dL in the test on Mus musculus [1]; 290 mg/dL in the test with Mus musculus [3]; 223 mg/dL with Mus musculus [4]; 168 mg/dL in the test with Mus musculus [5]; 398 mg/dL with Mus musculus [7]. The IC50 was 0.37 µM in test [2] and 35.5 µM in test [6]. The Ratio IC50 in [8] is 96.
Turning to `Cc1ccc(NC(=O)CN2C(=O)NC3(CCCCC3)C2=O)cc1`, in the test on Mus musculus [9], the inhibition in vivo at 10 mg/kg came out at 70.3%. The Activity in the test with Mus musculus [1] amounted to 115 mg/dL; in the test on Mus musculus [3], 305 mg/dL; in the test on Mus musculus [4], 268 mg/dL; in the test with Mus musculus [5], 197 mg/dL; in the test with Mus musculus [7], 387 mg/dL. The IC50 in test [2] came to 10.2 µM; in test [6], 6.43 µM. Further, the Ratio IC50 in test [8] worked out at 0.63.
With `CCOc1cc(CC(=O)N[C@@H](CC(C)C)c2ccccc2N2CCCCC2)ccc1C(=O)O` [REPAGLINIDE], the inhibition in vivo at 10 mg/kg in the test with Mus musculus [9] was 66.1%. Moreover, the Activity with Mus musculus [1] is 94 mg/dL; in the test with Mus musculus [3], 313 mg/dL; with Mus musculus [4], 259 mg/dL; in the test on Mus musculus [5], 160 mg/dL; in the test with Mus musculus [7], 392 mg/dL.
Turning to `COc1ccc(NC(=O)CN2C(=O)NC3(CCCCC3)C2=O)cc1`, in the test on Mus musculus [9], the inhibition in vivo at 10 mg/kg is 56.1%. For the same molecule, the Activity in the test with Mus musculus [1] stood at 163 mg/dL; in the test on Mus musculus [3] it was 322 mg/dL; in the test on Mus musculus [4] it was 299 mg/dL; with Mus musculus [5], 231 mg/dL; in the test on Mus musculus [7] it was 370 mg/dL. In addition, the IC50 in test [2] is 2.76 µM; in test [6], 25.8 µM. The Ratio IC50 in test [8] came out at 9.36.
`O=C(CN1C(=O)NC2(C1=O)c1ccccc1-c1ccccc12)Nc1ccc(Cl)cc1`: the inhibition in vivo at 10 mg/kg in the test on Mus musculus [9] is 80.4%. The Activity in the test on Mus musculus [1] came to 90 mg/dL; in the test on Mus musculus [3] it was 350 mg/dL; in the test with Mus musculus [4], 234 mg/dL; with Mus musculus [5] it was 189 mg/dL; with Mus musculus [7], 460 mg/dL. The figures for the IC50 in test [2] and in [6] were 1.03 µM and 22.2 µM, respectively. Besides, the Ratio IC50 in [8] came to 21.6.
As for `O=C(CN1C(=O)NC2(CCCCC2)C1=O)Nc1ccc(Cl)cc1Cl`, the inhibition in vivo at 10 mg/kg with Mus musculus [9] is 68.5%. In addition, the Activity turned out to be 121 mg/dL in the test with Mus musculus [1]; 319 mg/dL in the test with Mus musculus [3]; 269 mg/dL in the test with Mus musculus [4]; 217 mg/dL in the test with Mus musculus [5]; 384 mg/dL with Mus musculus [7]. The half-maximal inhibitory concentration (IC50) in [2] is 1.95 µM; in test [6], 32.9 µM. Besides, the Ratio IC50 in test [8] is 16.9.
`O=C(CN1C(=O)NC2(CCCCC2)C1=O)Nc1ccc(Br)cc1`: the inhibition in vivo at 10 mg/kg in the test with Mus musculus [9] worked out at 85.1%. The Activity with Mus musculus [1] stood at 69 mg/dL; in the test on Mus musculus [3], 386 mg/dL; in the test on Mus musculus [4] it was 276 mg/dL; in the test with Mus musculus [5], 182 mg/dL; in the test with Mus musculus [7], 459 mg/dL. For the same molecule, the IC50 in test [2] was determined as 0.72 µM; in [6], 31.2 µM. For the same molecule, the Ratio IC50 in [8] was 43.4.
Take `O=C(CN1C(=O)NC2(C1=O)c1ccccc1-c1ccccc12)Nc1ccc(Br)cc1`: in the test with Mus musculus [9], the inhibition in vivo at 10 mg/kg is 81.1%. In addition, the Activity was found to be 85 mg/dL with Mus musculus [1]; 331 mg/dL in the test with Mus musculus [3]; 218 mg/dL in the test on Mus musculus [4]; 173 mg/dL in the test with Mus musculus [5]; 452 mg/dL with Mus musculus [7]. In addition, the IC50 in test [2] is 0.93 µM; in test [6], 30.3 µM. Moreover, the Ratio IC50 in [8] was found to be 32.6.
`Cc1ccc(NC(=O)CN2C(=O)NC3(C2=O)c2ccccc2-c2ccccc23)cc1`: the inhibition in vivo at 10 mg/kg in the test on Mus musculus [9] is 53.4%. For the same molecule, the Activity turned out to be 167 mg/dL in the test on Mus musculus [1]; 314 mg/dL in the test with Mus musculus [3]; 283 mg/dL with Mus musculus [4]; 211 mg/dL in the test with Mus musculus [5]; 358 mg/dL with Mus musculus [7]. Moreover, the IC50 in [2] turned out to be 6.21 µM; in test [6], 10.9 µM. Moreover, the Ratio IC50 in [8] was found to be 1.76.
`O=C(CN1C(=O)NC2(CCCCC2)C1=O)Nc1ccc(Cl)cc1`: the inhibition in vivo at 10 mg/kg in the test with Mus musculus [9] turned out to be 79.2%. For the same molecule, the Activity stood at 85 mg/dL in the test with Mus musculus [1]; 347 mg/dL with Mus musculus [3]; 242 mg/dL in the test on Mus musculus [4]; 170 mg/dL in the test with Mus musculus [5]; 406 mg/dL with Mus musculus [7]. In addition, the 50% inhibitory concentration (IC50) in test [2] stood at 1.13 µM; in test [6], 20.7 µM. For the same molecule, the Ratio IC50 in test [8] was 18.3.
